Data on 17 compounds can be found in PubChem BioAssay.

Experiment [1] is described as follows: S. cerevisiae growth inhibition in permissive medium (OD615), pilot counter-assay for S. cerevisiae lifespan shortening project, permissive growth control (AID 705;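 active = growth inhibition above 25% in both replicates, a cutoff set 3 SD above the mean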). Particulars: OD615, 24 h, at 10 µM, hits give high values. A digest of the protocol: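 Test system: Saccharomyces cerevisiae strain carrying genetically modified DeaD replicative-lifespan system; buffer or medium: SC raffinose/galactose permissive medium; dosing: one dose 10 µM, DMSO 0.25% final; times: 24 h exposure, 30 °C; measured by: OD at 615 nm; read-out basis: growth inhibition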

A short description of experiment [2]: S. cerevisiae growth inhibition in restrictive medium, OD615, pilot screen, restrictive growth control, yeast lifespan reduction project (AID 706;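 active = growth inhibition above a set limit, 3 SD over mean compound inhibition, in both replicates, cut at about 43% in these data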;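 also: modified DeaD lifespan yeast strain shifted to restrictive glucose medium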). Particulars: OD615, 48 h, at 10 µM, hits give high values. Summed up: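 material = engineered S. cerevisiae DeaD strain | buffer or medium = glucose-based CSMM-D restrictive medium | dosing = one concentration, 10 µM final, 0.25% DMSO | schedule = 4 h pre-growth plus 48 h compound exposure, 30 °C | detection = OD615 absorbance reading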

Experiment [3] can be described thus: doxorubicin toxicity protection in MRP-1 cells – H69AR cells, CellTiter-Glo, duplicate, MRP-1 activator project, pilot screen (AID 807;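 active = viability increase at or above a cutoff of the median across tested compounds plus 3 SD, cut at about 8.5% in these data, passing the limit was not always enough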;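 also: compound pretreatment 18-22 h then 72 h combined with doxorubicin; 0% = doxorubicin alone and 100% = vehicle without doxorubicin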). Particulars: H69AR viability with doxorubicin, CellTiter-Glo luminescence; at 10 µM; hits give high values.
Experiment [4] can be described thus: viability of HCT116 without oncogenic beta-catenin – human colon tumor cells, pilot screen (AID 823;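 active = cell viability at or below a set limit in both duplicate runs, the limit being the all-compound median minus 4 SD, cut at about 23% in these data, passing the limit was not always enough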;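 also: 0% = wells killed by 20 µM Hyamine and 100% = untreated DMSO cell wells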). Particulars: HCT116 beta-catenin knockout viability, CellTiter-Glo, 60 h; at 10 µM; hits give low values.
Experiment [5] can be described thus: viability of PTEN-null HCT116 cells – cell-based, HCT116 clonal line, CellTiter-Glo, pilot screen (AID 824;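 active = viability at or below 27.92% in each of two runs, the all-compound median minus 4 SD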;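 also: 0% = 20 µM Hyamine control and 100% = vehicle cell control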). Particulars: HCT116 PTEN-deleted viability, 60 h, at 10 µM, hits give low values.
A short description of experiment [6]: RAM pathway blockade in budding yeast – dse1pr::URA3 reporter, 5-FOA selection, pilot screen (AID 869;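 active = inhibition over a set limit, the all-compound mean plus 3 SD, in both replicate runs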;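 also: 0% = DMSO wells with no growth and 100% = 10 µM 1-NA-PP1 with full growth; RAM network block rescues cells from 5-FOA so hits raise OD615 growth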). The conditions noted are these: S. cerevisiae dse1pr::URA3 5-FOA growth, OD615, 2 d; at 10 µM; hits give high values; strain carries analog-sensitive mutant Cbk1 kinase.
The nature of experiment [7]: RAM signaling pathway blockade in yeast – S. cerevisiae, Pdr1DBD-CYC8 efflux-inhibited sensitized strain, primary screen (AID 1298).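 Also: 0% = DMSO untreated cells without growth and 100% = 10 µM 1-NA-PP1 full growth; higher means more yeast growth rescued from 5-FOA killing.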 The conditions noted are these: S. cerevisiae cbk1-as DSE1-URA3 strain, 5-FOA growth OD615, 2 d; at 50 µM; hits give high values.

A number with no mark means an inactive call. Results filed as inconclusive are left out. Calls of active or inactive are those of the source.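 The calls were made as follows, unless noted: active = RAM network inhibition above 8.4% in each of two replicates, 3 SD over the compound average; inconclusive = above 8.4% inhibition in only one replicate; inactive = 8.4% inhibition or less in each replicate.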

With `COc1ccc(Cn2c(=O)[nH]c3cc(C(=O)N4CCN(Cc5ccccc5)CC4)ccc3c2=O)cc1`, the growth inhibition in experiment [1] is 1.4%; in experiment [2] it was -4.04%. For the same compound, the viability increase in experiment [3] was 1.49%. Further, the figures for the viability in experiment [4] and in experiment [5] were 36.3% and 49.7%, respectively. Moreover, in experiment [6], the inhibition is 0.835%. Also, the RAM network inhibition in experiment [7] was 1.57%.
On to `COc1ccc(C2c3c(oc4ccccc4c3=O)C(=O)N2c2ccccn2)cc1` (centres undefined), for which the growth inhibition in experiment [1] was -12.9%; in experiment [2], -7.65%. The viability increase in experiment [3] was -0.92%. Moreover, the viability in experiment [4] is 90.9%; in experiment [5] it was 91%. Further, the inhibition in experiment [6] was 3.71%. In addition, the RAM network inhibition in experiment [7] is 4.85%.
Regarding `O=C(OC1CCCCC1)c1ccc(NC(=O)c2ccco2)cc1`, the results for the growth inhibition in experiment [1] and in experiment [2] were -1.26% and -7.55%, respectively. In addition, the viability increase in experiment [3] is -2.73%. Besides, the viability in experiment [4] is 70.1%; in experiment [5] it was 77.5%. Further, the inhibition in experiment [6] is 0.87%. The RAM network inhibition in experiment [7] is 2.81%.
For `CSc1oc(-c2ccc(F)cc2)nc1S(=O)(=O)c1ccc(F)cc1`, the growth inhibition is -2.23% in experiment [1] and -6.25% in experiment [2]. The viability increase in experiment [3] is -1.96%. The viability was 85.1% in experiment [4] and 79.6% in experiment [5]. For the same compound, in experiment [6], the inhibition was 1.59%. Also, the RAM network inhibition in experiment [7] is 4.1%.
With `COc1ccc(-n2nnnc2S(=O)(=O)CC(=O)N2CCCCC2)cc1`, the values for the growth inhibition in experiment [1] and in experiment [2] were -2.05% and 6.43%, respectively. For the same compound, in experiment [3], the viability increase was -9.59%. Moreover, the viability was 1.47% (active) in experiment [4] and 2.74% (active) in experiment [5]. Moreover, the inhibition in experiment [6] was 0.75%. Besides, the RAM network inhibition in experiment [7] is -0.17%.
Take `N#CCCN1CCN(C(CNS(=O)(=O)c2ccc(Cl)cc2)c2ccccc2)CC1` (centres undefined): the figures for the growth inhibition in experiment [1] and in experiment [2] were -11.4% and -16.5%, respectively. The viability increase in experiment [3] is -1.72%. In addition, the values for the viability in experiment [4] and in experiment [5] were 95.3% and 94.8%, respectively. Moreover, in experiment [6], the inhibition is 1.9%. Further, in experiment [7], the RAM network inhibition is 6.39%.
Regarding `CCOC(=O)C1C(=O)CC(C)(O)C(C(=O)OCC)C1/C=C/c1ccccc1` (centres undefined), the growth inhibition in experiment [1] was -4.58%; in experiment [2] it was 2.66%. For the same compound, the viability increase in experiment [3] was -3.71%. For the same compound, the results for the viability in experiment [4] and in experiment [5] were 94.4% and 83.1%, respectively. In addition, the inhibition in experiment [6] was 0.605%. In experiment [7], the RAM network inhibition was 7.42%.
As for `O=C(CCn1c(=O)sc2ccccc21)NCCN1CCOCC1`, the growth inhibition was -3.08% in experiment [1] and -14.8% in experiment [2]. Moreover, the viability increase in experiment [3] was -1.01%. The viability was 101% in experiment [4] and 106% in experiment [5]. The inhibition in experiment [6] is 1.49%. The RAM network inhibition in experiment [7] was 1.56%.
For the compound `CC(C)=C1C2C=CC1C(C(=O)Nc1cc(C)ccc1C)C2C(=O)O` (centres undefined), the growth inhibition in experiment [1] is -14.6%; in experiment [2] it was -12.2%. Besides, the viability increase in experiment [3] is -4.28%. The viability in experiment [4] is 87.4%; in experiment [5] it was 85.8%. For the same compound, the inhibition in experiment [6] was 1.78%. Also, in experiment [7], the RAM network inhibition is 6.92%.
With `O=C(NC1CCCCCC1)C1CCN(S(=O)(=O)c2cccc3cccnc23)CC1`, the growth inhibition in experiment [1] is 8.96%; in experiment [2], 6.42%. Also, the viability increase in experiment [3] is 2.08%. The viability was 99.5% in experiment [4] and 105% in experiment [5]. In experiment [6], the inhibition was -0.605%. Further, in experiment [7], the RAM network inhibition is 1.35%.
As to `O=C(Nc1ccccc1)N(CCCN1CCOCC1)Cc1cccs1`, the growth inhibition in experiment [1] is -1.32%; in experiment [2] it was 9.1%. The viability increase in experiment [3] was -3.05%. For the same compound, the viability in experiment [4] is 96.3%; in experiment [5] it was 93.9%. Besides, the inhibition in experiment [6] is 2.5%. For the same compound, the RAM network inhibition in experiment [7] was 0.88%.
On to `Cc1cccc(C)c1NC(=O)C1(NC(=O)c2cnccn2)CCCCC1`, for which the growth inhibition in experiment [1] was -12.1%; in experiment [2] it was 0.045%. Further, the viability increase in experiment [3] is -2.5%. The figures for the viability in experiment [4] and in experiment [5] were 98.4% and 95.1%, respectively. For the same compound, the inhibition in experiment [6] is 1.21%. The RAM network inhibition in experiment [7] was 0.32%.
`CN(C)c1ccnc2sc(C(=O)NCc3ccccc3)c(N)c12`: the growth inhibition in experiment [1] is -17.2%; in experiment [2], 17.5%. Also, the viability increase in experiment [3] is -2.17%. In addition, the viability was 81.3% in experiment [4] and 78.7% in experiment [5]. In experiment [6], the inhibition was 2.11%. In addition, the RAM network inhibition in experiment [7] is 1.39%.
Turning to `O=C(Nc1ccc(N2CCCC2)c(Cl)c1)c1ccc(Br)o1`, the growth inhibition is 3.44% in experiment [1] and 17% in experiment [2]. Besides, the viability increase in experiment [3] is -4.13%. In addition, the viability in experiment [4] was 78.2%; in experiment [5] it was 79.2%. The inhibition in experiment [6] was 0.885%. The RAM network inhibition in experiment [7] was 3.68%.
For `CCCSc1nnc(Cn2c(=O)sc3ccccc32)n1C`, the growth inhibition in experiment [1] was -15.8%; in experiment [2], -38%. The viability increase in experiment [3] was -2.24%. Further, the viability in experiment [4] was 94.3%; in experiment [5], 87.1%. Moreover, in experiment [6], the inhibition is 0.415%. Also, the RAM network inhibition in experiment [7] is -0.25%.
As for `Nc1c(C(=O)NCc2ccccc2)nnn1Cc1ccccc1`, the figures for the growth inhibition in experiment [1] and in experiment [2] were -6.54% and 4.1%, respectively. In addition, the viability increase in experiment [3] is 1.95%. The viability in experiment [4] is 99.8%; in experiment [5] it was 91.2%. Moreover, in experiment [6], the inhibition is 1.02%. In addition, the RAM network inhibition in experiment [7] was 2.99%.
Consider `O=C(O)CC12CSc3[nH]c(=O)sc3C1c1ccccc1OC2=O` (centres undefined), for which the growth inhibition was 3.48% in experiment [1] and -0.005% in experiment [2]. Besides, the viability increase in experiment [3] was -2.73%. Besides, the viability in experiment [4] was 101%; in experiment [5], 95%. For the same compound, the inhibition in experiment [6] was 1.14%. In addition, in experiment [7], the RAM network inhibition is -0.11%.
